Experimental data as given in paper PMC3472112 (Structure (London, England : 1993), 2012).
Where two headings read alike, the source gives them in different places. One block for each molecule: values may come before it.

Columns and labels:
[1] = biological target: T1, AI-BP (Mus musculus, UniProt Q8K4Z3); assay: isothermal titration calorimetry; assay type: binding; details: 100 mM HEPES pH 7.5, 100 mM NaCl, 25°C
T1 sequence (Q8K4Z3 25-282): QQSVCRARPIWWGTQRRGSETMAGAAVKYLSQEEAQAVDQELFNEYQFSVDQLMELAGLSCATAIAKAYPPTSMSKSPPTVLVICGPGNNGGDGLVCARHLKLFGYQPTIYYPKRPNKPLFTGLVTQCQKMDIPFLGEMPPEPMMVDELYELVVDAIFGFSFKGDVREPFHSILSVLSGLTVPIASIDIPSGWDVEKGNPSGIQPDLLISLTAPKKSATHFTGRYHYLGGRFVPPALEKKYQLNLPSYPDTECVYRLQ
Outline: (§1)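 Isothermal titrations were run at 25°C, with Tm0922 also tested at 55°C, in 100 mM HEPES pH 7.5 with 100 mM NaCl. Purified protein was in the cell at 70-130 μM. Metabolite ligands from the NAD-related and thymine-related sets were titrated to final concentrations 1.2 to 5 times the protein concentration. Binding parameters were taken from curves fitted to the titration profiles.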

[2] = biological target: T2, Tm0922 (Thermotoga maritima, UniProt Q9X024); assay: isothermal titration calorimetry; assay type: binding
T2 sequence (Q9X024 1-490): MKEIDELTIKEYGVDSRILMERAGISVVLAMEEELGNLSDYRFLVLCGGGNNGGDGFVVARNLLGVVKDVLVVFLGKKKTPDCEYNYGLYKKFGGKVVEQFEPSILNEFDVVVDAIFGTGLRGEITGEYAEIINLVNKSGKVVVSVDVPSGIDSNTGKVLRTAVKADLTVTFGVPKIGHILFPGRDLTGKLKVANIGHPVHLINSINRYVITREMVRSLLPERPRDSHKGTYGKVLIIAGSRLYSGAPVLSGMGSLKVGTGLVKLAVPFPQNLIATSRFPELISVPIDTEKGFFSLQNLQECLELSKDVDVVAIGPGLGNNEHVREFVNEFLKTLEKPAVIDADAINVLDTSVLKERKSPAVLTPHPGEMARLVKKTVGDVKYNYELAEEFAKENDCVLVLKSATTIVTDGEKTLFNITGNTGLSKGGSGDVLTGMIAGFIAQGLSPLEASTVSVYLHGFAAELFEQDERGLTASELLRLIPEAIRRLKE
Outline: as §1

[3] = biological target: T3, YxkO (Bacillus subtilis, UniProt P94368); assay: isothermal titration calorimetry; assay type: binding
T3 sequence (P94368 1-276): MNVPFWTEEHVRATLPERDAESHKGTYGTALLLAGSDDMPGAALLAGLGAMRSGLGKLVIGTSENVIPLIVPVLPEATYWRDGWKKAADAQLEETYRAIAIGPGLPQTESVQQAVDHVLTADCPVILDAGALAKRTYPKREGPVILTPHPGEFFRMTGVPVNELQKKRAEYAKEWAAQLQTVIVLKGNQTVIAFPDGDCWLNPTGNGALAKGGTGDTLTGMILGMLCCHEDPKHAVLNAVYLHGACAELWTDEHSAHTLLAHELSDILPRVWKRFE
Outline: as §1

[4] = biological target: T3, YxkO; assay: crystal structure; details: ATP-binding site, Mg2+
[5] = biological target: T3, YxkO; assay: crystal structure; assay type: binding; details: kinase substrate site, AMP/Mg2+ in ATP site; dehydratase substrate
[6] = substrate: NC(=O)C1=CN([C@@H]2O[C@H](COP(=O)(O)OP(=O)(O)OC[C@H]3O[C@@H](n4cnc5c(N)ncnc54)[C@H](O)[C@@H]3O)[C@@H](O)[C@H]2O)C(O)CC1; assay: purified protein; assay type: biochemical, Bacillus subtilis; details: co-substrate ADP, 25°C
[7] = substrate: Nc1ncnc2c1ncn2[C@@H]1O[C@H](COP(=O)(O)OP(=O)(O)O)[C@@H](O)[C@H]1O; assay: purified protein; assay type: biochemical, Bacillus subtilis; details: co-substrate NADHX, 25°C, varied: cofactor

Molecule: Nc1ncnc2c1ncn2[C@@H]1O[C@H](COP(=O)(O)OP(=O)(O)OC[C@H]2OC(O)[C@H](O)[C@@H]2O)[C@@H](O)[C@H]1O (stereo partly shown) [ADPR]
- Kd [1]: 451 ± 30.8 µM
- Kd ([2]; 100 mM HEPES pH 7.5, 100 mM NaCl, 25°C (55°C also tested), likely YjeF_N site): 5.1 ± 0.4 µM

Molecule: Nc1ncnc2c1ncn2[C@@H]1O[C@H](COP(=O)(O)OP(=O)(O)OP(=O)(O)O)[C@@H](O)[C@H]1O [ATP]
- Kd [3]: 595 ± 134 µM

Molecule: Nc1ncnc2c1ncn2[C@@H]1O[C@H](COP(=O)(O)OP(=O)([O-])OC[C@H]2O[C@@H]([n+]3cccc(C(=O)O)c3)[C@H](O)[C@@H]2O)[C@@H](O)[C@H]1O [NAAD]
- crystal structure (cocktail soak) [4]: nicotinic acid adenine dinucleotide (NAAD) is bound in the same position

Molecule: NC(=O)C1=CN([C@@H]2O[C@H](COP(=O)(O)OP(=O)(O)OC[C@H]3O[C@@H](n4cnc5c(N)ncnc54)[C@H](OP(=O)(O)O)[C@@H]3O)[C@@H](O)[C@H]2O)C(O)CC1 (stereo partly shown) [NADPHX]
- crystal structure (ATP/Mg2+ co-crystal soaked with NADPH) [5]: Coordination of NADPHX in the active site of YxkO

Molecule: NC(=O)c1ccc[n+]([C@@H]2O[C@H](COP(=O)(O)OP(=O)(O)OC[C@H]3O[C@@H](n4cnc5c(N)ncnc54)[C@H](O)[C@@H]3O)[C@@H](O)[C@H]2O)c1 [NAD]
- crystal structure (cocktail soak) [4]: YxkO and Tm0922 crystals soaked with cocktail G contained NAD in the predicted ATP-binding site

B1: YxkO (Bacillus subtilis subsp. subtilis str. 168) (protein)
chain: MNVPFWTEEHVRATLPERDAESHKGTYGTALLLAGSDDMPGAALLAGLGAMRSGLGKLVIGTSENVIPLIVPVLPEATYWRDGWKKAADAQLEETYRAIAIGPGLPQTESVQQAVDHVLTADCPVILDAGALAKRTYPKREGPVILTPHPGEFFRMTGVPVNELQKKRAEYAKEWAAQLQTVIVLKGNQTVIAFPDGDCWLNPTGNGALAKGGTGDTLTGMILGMLCCHEDPKHAVLNAVYLHGACAELWTDEHSAHTLLAHELSDILPRVWKRFE
- kcat [6]: 0.35 ± 0.01 s⁻¹
- Km [7]: 6.43 ± 0.49 µM
- kcat [7]: 0.35 ± 0.01 s⁻¹

The next lines start with the values.

- Kd [2]: 105 ± 11.1 µM
Molecule: Nc1ncnc2c1ncn2[C@@H]1O[C@H](COP(=O)(O)OP(=O)(O)OC[C@H]2O[C@@H]([n+]3cccc(C(=O)O)c3)[C@H](O)[C@@H]2O)[C@@H](O)[C@H]1OP(=O)(O)O [NAADP]

- Kd [3]: 9.6 ± 0.7 µM
Molecule: NC(=O)C1=CN([C@@H]2O[C@H](COP(=O)(O)OP(=O)(O)OC[C@H]3O[C@@H](n4cnc5c(N)ncnc54)[C@H](O)[C@@H]3O)[C@@H](O)[C@H]2O)C=CC1 [NADH]

- Kd [2]: 5.3 ± 1.2 µM
Molecule: NC(=O)C1=CN([C@@H]2O[C@H](COP(=O)(O)OP(=O)(O)OC[C@H]3O[C@@H](n4cnc5c(N)ncnc54)[C@H](OP(=O)(O)O)[C@@H]3O)[C@@H](O)[C@H]2O)C=CC1 [NADPH]

- Kd [2]: 6 ± 0.9 µM
Molecule: NC(=O)c1ccc[n+]([C@@H]2O[C@H](COP(=O)(O)OP(=O)(O)OC[C@H]3O[C@@H](n4cnc5c(N)ncnc54)[C@H](OP(=O)(O)O)[C@@H]3O)[C@@H](O)[C@H]2O)c1 [NADP]
